From ChEMBL document CHEMBL4118244, “Design, synthesis and biological evaluation of benzofuran appended benzothiazepine derivatives as inhibitors of butyrylcholinesterase and antimicrobial agents” (Bioorg Med Chem, 2018)
The source made the active and inactive calls. No cut-off for these calls is given here.

Tests used:
Cholinesterase = Cholinesterase (Equus caballus, UniProt P81908); experiment: Inhibition of equine serum BChE using butyrylthiocholine iodide as substrate pretreated for 15 mins followed by substrate addition measured for 6 mins by Ellman's method
Cholinesterase, sequence (P81908 whole entry): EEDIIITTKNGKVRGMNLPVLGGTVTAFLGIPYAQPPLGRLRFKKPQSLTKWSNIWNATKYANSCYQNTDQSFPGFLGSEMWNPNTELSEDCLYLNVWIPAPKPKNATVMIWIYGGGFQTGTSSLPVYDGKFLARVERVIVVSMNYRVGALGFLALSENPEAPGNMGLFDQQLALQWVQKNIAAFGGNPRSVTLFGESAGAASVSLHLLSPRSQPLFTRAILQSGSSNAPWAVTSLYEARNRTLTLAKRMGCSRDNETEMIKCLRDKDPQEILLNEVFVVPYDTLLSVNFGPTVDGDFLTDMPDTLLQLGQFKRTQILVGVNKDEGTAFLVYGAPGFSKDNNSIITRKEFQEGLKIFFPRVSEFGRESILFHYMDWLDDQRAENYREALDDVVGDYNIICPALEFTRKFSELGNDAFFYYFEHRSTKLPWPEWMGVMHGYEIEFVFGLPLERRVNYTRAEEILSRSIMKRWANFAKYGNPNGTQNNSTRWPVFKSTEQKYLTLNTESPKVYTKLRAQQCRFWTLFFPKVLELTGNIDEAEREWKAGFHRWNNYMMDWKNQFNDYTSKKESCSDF
In short: (§1)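 Ellman spectrophotometric assay in 0.1 M phosphate buffer pH 8.0 with DTNB, 25 °C. AChE (electric eel, Type V-S) or BChE was preincubated 15 min with compound before adding acetylthiocholine iodide or butyrylthiocholine iodide, respectively. Absorbance change at 412 nm was read for 6 min. Five concentrations were tested in triplicate, corrected by a nonenzymatic blank, with a no-inhibitor reference.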

[1] = target: Acetylcholinesterase (Electrophorus electricus) (UniProt O42275); experiment: Inhibition of electric eel AChE using acetylthiocholine iodide as substrate pretreated for 15 mins followed by substrate addition measured for 6 mins by Ellman's method; in short: as §1
Acetylcholinesterase (Electrophorus electricus), sequence (O42275 24-633 limits assumed): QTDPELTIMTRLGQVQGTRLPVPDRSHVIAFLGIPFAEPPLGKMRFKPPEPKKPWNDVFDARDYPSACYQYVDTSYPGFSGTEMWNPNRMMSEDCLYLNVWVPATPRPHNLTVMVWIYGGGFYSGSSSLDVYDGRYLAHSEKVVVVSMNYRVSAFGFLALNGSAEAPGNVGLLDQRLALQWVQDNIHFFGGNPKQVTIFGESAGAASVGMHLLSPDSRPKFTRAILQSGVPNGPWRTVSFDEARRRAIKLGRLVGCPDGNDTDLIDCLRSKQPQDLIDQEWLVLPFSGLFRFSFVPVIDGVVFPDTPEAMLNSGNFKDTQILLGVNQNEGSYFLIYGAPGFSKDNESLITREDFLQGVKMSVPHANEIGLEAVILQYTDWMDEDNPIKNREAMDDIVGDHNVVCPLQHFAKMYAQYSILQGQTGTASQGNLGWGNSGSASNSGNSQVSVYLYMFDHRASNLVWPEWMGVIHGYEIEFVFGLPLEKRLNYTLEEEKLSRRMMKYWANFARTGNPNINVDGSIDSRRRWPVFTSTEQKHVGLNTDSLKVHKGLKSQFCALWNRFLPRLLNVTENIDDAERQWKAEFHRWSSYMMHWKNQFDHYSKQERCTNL

Aspergillus niger [2] = experiment: Antifungal activity against Aspergillus niger ATCC 16404 assessed as diameter of inhibition zone at 200 ug per disc after 72 hrs by agar disc diffusion method; format: functional
In short: (§2)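 Agar disc diffusion against mold. Compounds at 20 mg mL⁻¹ in DMSO, filter-sterilised. 6 mm discs carried 10 µl (200 µg per disc), with DMSO discs as negative control. Incubation 72 h at 30 °C. Read-out is growth inhibition zone diameter, mean of 3 repeats (±1 mm).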

Aspergillus brasiliensis [3] = experiment: Antifungal activity against Aspergillus brasiliensis PTCC 5011 assessed as diameter of inhibition zone at 200 ug per disc after 72 hrs by agar disc diffusion method; format: functional; in short: as §2
Candida albicans = experiment: Antifungal activity against Candida albicans ATCC 10231; format: functional
Aspergillus niger [4] = experiment: Antifungal activity against Aspergillus niger ATCC 16404; format: functional
Aspergillus brasiliensis [5] = experiment: Antifungal activity against Aspergillus brasiliensis PTCC 5011; format: functional
Bacillus spizizenii = experiment: Antibacterial activity against Bacillus subtilis ATCC 6633 assessed as diameter of inhibition zone at 200 ug per disc after 24 hrs by agar disc diffusion method; format: functional
In short: (§3)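 Agar disc diffusion. Compounds at 20 mg mL⁻¹ in DMSO, filter-sterilised. 100 µL of 10⁸ CFU mL⁻¹ bacteria spread on nutrient agar. 6 mm discs carried 10 µl (200 µg per disc), with DMSO discs as negative control. Incubation 24 h at 37 °C. Read-out is inhibition zone diameter, mean of 3 repeats (±1 mm).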

[6] = test system: Staphylococcus epidermidis; experiment: Antibacterial activity against Staphylococcus epidermidis ATCC 12228 assessed as diameter of inhibition zone at 200 ug per disc after 24 hrs by agar disc diffusion method; format: functional; in short: as §3
Salmonella paratyphi = experiment: Antibacterial activity against Salmonella paratyphi A serotype ATCC 5702 assessed as diameter of inhibition zone at 200 ug per disc after 24 hrs by agar disc diffusion method; format: functional; settings: Salmonella enterica subsp. enterica serovar Paratyphi A; in short: as §3
Klebsiella pneumoniae [7] = experiment: Antibacterial activity against Klebsiella pneumoniae ATCC 10031 assessed as diameter of inhibition zone at 200 ug per disc after 24 hrs by agar disc diffusion method; format: functional; in short: as §3
Shigella dysenteriae = experiment: Antibacterial activity against Shigella dysenteriae PTCC 1188 assessed as diameter of inhibition zone at 200 ug per disc after 24 hrs by agar disc diffusion method; format: functional; in short: as §3
Proteus vulgaris = experiment: Antibacterial activity against Proteus vulgaris PTCC 1182 assessed as diameter of inhibition zone at 200 ug per disc after 24 hrs by agar disc diffusion method; format: functional; in short: as §3
Pseudomonas aeruginosa = experiment: Antibacterial activity against Pseudomonas aeruginosa ATCC 27853; format: functional
Klebsiella pneumoniae [8] = experiment: Antibacterial activity against Klebsiella pneumoniae ATCC 10031; format: functional

Row | Compound | IC50 (Cholinesterase; read-out: IC50) | inhibition [1] | also measured
1 | O=[N+]([O-])c1ccc2oc(C3=Nc4ccccc4SC(c4c[nH]c5ccccc45)C3)cc2c1 (stereo not given) | 72 µM | inactive | 
2 | Brc1ccc2oc(C3=Nc4ccccc4SC(c4ccccc4)C3)cc2c1 (stereo not given) | 8.5 µM | inactive | 
3 | NYSTATIN |  |  | inhibition zone (IZ) (Aspergillus niger [2]): 27 mm; inhibition zone (IZ) (Aspergillus brasiliensis [3]): 23 mm; MIC (Candida albicans): 0.125 mg/L; MIC (Aspergillus niger [4]): 0.25 mg/L; MIC (Aspergillus brasiliensis [5]): 0.5 mg/L
4 | COc1ccc(C2CC(c3cc4ccccc4o3)=Nc3ccccc3S2)cc1 (stereo not given) | 4 µM | inactive | 
5 | COc1cccc2cc(C3=Nc4ccccc4SC(c4ccc(O)cc4)C3)oc12 (stereo not given) | 4.1 µM | inactive | 
6 | COc1cccc(C2CC(c3cc4ccccc4o3)=Nc3ccccc3S2)c1 (stereo not given) | 4.1 µM | inactive | 
7 | c1ccc2c(c1)N=C(c1cc3ccccc3o1)CC(c1c[nH]c3ccccc13)S2 (stereo not given) | 60 µM | inactive | 
8 | Brc1ccc2oc(C3=Nc4ccccc4SC(c4c[nH]c5ccccc45)C3)cc2c1 (stereo not given) | 28 µM | inactive | 
9 | GENTAMICIN |  |  | inhibition zone (IZ) (Bacillus spizizenii): 21 mm; inhibition zone (IZ) [6]: 35 mm; inhibition zone (IZ) (Salmonella paratyphi): 21 mm; inhibition zone (IZ) (Klebsiella pneumoniae [7]): 22 mm; inhibition zone (IZ) (Shigella dysenteriae): 18 mm; inhibition zone (IZ) (Proteus vulgaris): 23 mm; MIC (Pseudomonas aeruginosa): inactive; MIC (Klebsiella pneumoniae [8]): 0.25 mg/L
10 | COc1ccccc1C1CC(c2cc3ccccc3o2)=Nc2ccccc2S1 (stereo not given) | 4.8 µM | inactive | 
11 | COc1ccccc1C1CC(c2cc3cc(Br)ccc3o2)=Nc2ccccc2S1 (stereo not given) | 1.8 µM | inactive | 
12 | Cc1ccc(C2CC(c3cc4cc(Br)ccc4o3)=Nc3ccccc3S2)cc1 (stereo not given) | 8.5 µM | inactive | 
13 | COc1ccc(C2CC(c3cc4cc(Br)ccc4o3)=Nc3ccccc3S2)cc1 (stereo not given) | 1 µM | inactive | 
14 | Oc1ccc(C2CC(c3cc4ccccc4o3)=Nc3ccccc3S2)cc1 (stereo not given) | 14 µM | inactive | 
15 | COc1cccc2cc(C3=Nc4ccccc4SC(c4ccccc4)C3)oc12 (stereo not given) | 2.5 µM | inactive | 
16 | Oc1ccc(C2CC(c3cc4cc(Br)ccc4o3)=Nc3ccccc3S2)cc1 (stereo not given) | 6.5 µM | inactive | 
17 | COc1cccc(C2CC(c3cc4cc(Br)ccc4o3)=Nc3ccccc3S2)c1 (stereo not given) | 1 µM | inactive | 
18 | O=[N+]([O-])c1ccc2oc(C3=Nc4ccccc4SC(c4ccccc4)C3)cc2c1 (stereo not given) |  | inactive | IC50 (Cholinesterase): Not Active
